Laboratory results published in ChEMBL document CHEMBL6134766, “Design, synthesis, and evaluation of benzhydrylpiperazine-based novel dual COX-2/5-LOX inhibitors with anti-inflammatory and anti-cancer activity” (RSC Med Chem, 2025).
Calls of active or inactive are those of the source. The calls are words filed in the database; no cut-off is given here.

Experiments:
[1] = system: Rattus norvegicus; assay: Anti-inflammatory activity in carrageenan-induced paw edema Wistar rat model assessed as swelling thickness of paw at 10 mg/kg, po measured after 3 hrs by digital vernier caliper (reference value: 8.56 +/- 0.45 millimeter); format: functional
[2] = system: Rattus norvegicus; assay: Anti-inflammatory activity in carrageenan-induced paw edema Wistar rat model assessed as swelling thickness of paw at 10 mg/kg, po measured after 6 hrs by digital vernier caliper (reference value: 8.33 +/- 0.42 millimeter); format: functional
[3] = system: Rattus norvegicus; assay: Anti-inflammatory activity in carrageenan-induced paw edema Wistar rat model assessed as swelling thickness of paw at 10 mg/kg, po measured after 4 hrs by digital vernier caliper (reference value: 8.36 +/- 0.78 millimeter); format: functional
[4] = system: Rattus norvegicus; assay: Anti-inflammatory activity in carrageenan-induced paw edema Wistar rat model assessed as swelling thickness of paw at 10 mg/kg, po measured immediately by digital vernier caliper (reference value: 3.48 +/- 0.21 millimeter); format: functional
[5] = system: Rattus norvegicus; assay: Anti-inflammatory activity in carrageenan-induced paw edema Wistar rat model assessed as decrease in TNF-alpha level in paw tissue at 10 mg/kg, po measured for 6 hrs by ELISA; format: functional, organism-based
Method in brief: (§1)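 Paw tissue taken from carrageenan-edema rats dosed orally at 5, 10 or 20 mg kg−1. Tissue rinsed in PBS pH 7.4, minced, homogenized, filtered and centrifuged at 2000 rpm for 20 min at 4 °C. Supernatant assayed by ELISA for PGE2, IL-6, TNF-α and IL-10. Data as mean ± SD.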

[6] = Toxicity in fasting Wistar rat assessed as ulcer index at 10 mg/kg, po via gavage treated for 3 days consecutively by H and E staining based analysis (reference value: 0); format: organism-based; details: in vivo, 72 h, time 3 day
Method in brief: (§2)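 Fasted rats, n = 6/group, gavaged once daily for 3 days in 0.3% Na CMC (vehicle control 0.3% CMC); killed under anaesthesia 6 h after day-3 dose; stomachs saline-washed, mucosa examined with hand lens; ulcer score, index and % ulceration by reported scoring; some stomachs formalin-fixed, H&E stained.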

[7] = system: Rattus norvegicus; assay: Anti-inflammatory activity in carrageenan-induced paw edema Wistar rat model assessed as swelling thickness of paw at 10 mg/kg, po measured after 1 hr by digital vernier caliper (reference value: 8.47 +/- 0.25 millimeter); format: functional
[8] = system: Rattus norvegicus; assay: Analgesic activity in acetic acid-induced pain Wistar rat model assessed as number of writhing at 10 mg/kg, po pretreated for 30 mins followed by acetic acid treatment measured for 30 mins by writhing test (reference value: 40.33 +/- 3.01); format: functional; details: time 60 min, 1 h
[9] = system: Gastric mucosa; assay: Antioxidant activity in gastric mucosal tissue in Wistar rat assessed as decrease in nitrite level at 10 mg/kg, po; format: functional, organism-based
Method in brief: (§3)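 Fasted rats (n = 6/group) gavaged once daily for 3 days in 0.3% Na CMC and sacrificed 6 h after the final dose. Randomly chosen stomachs homogenized in cold PBS pH 7.4 and centrifuged at 1000 rpm for 10 min at 4 °C. Supernatant protein measured by Bradford assay; GSH and nitrate then measured by reported methods.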

[10] = Toxicity in Wistar rat assessed as change in serum ALT level at 10 mg/kg, po; format: organism-based; details: in vivo
Method in brief: (§4)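 Rats dosed orally in 0.3% Na CMC; retro-orbital blood clotted at room temperature, serum separated at 2000 rpm, 20 min, 4 °C; ALT, AST, creatinine and urea by commercial kits; n = 6 per group, mean ± SD; Tukey test after repeated-measures one-way ANOVA.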

[11] = system: Rattus norvegicus; assay: Anti-inflammatory activity in carrageenan-induced paw edema Wistar rat model assessed as swelling thickness of paw at 10 mg/kg, po measured after 5 hrs by digital vernier caliper (reference value: 8.47 +/- 0.32 millimeter); format: functional
[12] = Toxicity in fasting Wistar rat assessed as ulcer score at 10 mg/kg, po via gavage treated for 3 days consecutively by H and E staining based analysis (reference value: 0); format: organism-based; details: in vivo, 72 h, time 3 day; method in brief: as §2
[13] = Toxicity in Wistar rat assessed as change in serum urea level at 10 mg/kg, po; format: organism-based; details: in vivo; method in brief: as §4
[14] = system: Gastric mucosa; assay: Antioxidant activity in gastric mucosal tissue in Wistar rat assessed as increase in SOD level at 10 mg/kg, po; format: functional, organism-based
Method in brief: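 Gastric tissue from fasted rats (dosed orally once daily for 3 days in 0.3% Na CMC) homogenized in cold PBS pH 7.4, centrifuged 1000 rpm, 10 min, 4 °C; protein by Bradford; SOD measured in supernatant per reported procedure.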

[15] = system: Rattus norvegicus; assay: Anti-inflammatory activity in carrageenan-induced paw edema Wistar rat model assessed as swelling thickness of paw at 10 mg/kg, po measured after 2 hrs by digital vernier caliper (reference value: 8.65 +/- 0.53 millimeter); format: functional
[16] = Toxicity in Wistar rat assessed as change in serum AST level at 10 mg/kg, po; format: organism-based; details: in vivo; method in brief: as §4
[17] = system: Rattus norvegicus; assay: Anti-inflammatory activity in carrageenan-induced paw edema Wistar rat model assessed as increase in IL-10 level in paw tissue at 10 mg/kg, po measured for 6 hrs by ELISA; format: functional, organism-based; method in brief: as §1
[18] = Toxicity in Wistar rat assessed as change in serum creatinine level at 10 mg/kg, po; format: organism-based; details: in vivo; method in brief: as §4
[19] = system: Rattus norvegicus; assay: Anti-inflammatory activity in carrageenan-induced paw edema Wistar rat model assessed as decrease in IL-6 level in paw tissue at 10 mg/kg, po measured for 6 hrs by ELISA; format: functional, organism-based; method in brief: as §1
[20] = Toxicity in fasting Wistar rat assessed as ulceration at 10 mg/kg, po via gavage treated for 3 days consecutively by H and E staining based analysis (reference value: 0 %); format: organism-based; details: in vivo, 72 h, time 3 day; method in brief: as §2
[21] = system: Gastric mucosa; assay: Antioxidant activity in gastric mucosal tissue in Wistar rat assessed as increase in GSH level at 10 mg/kg, po; format: functional, organism-based; method in brief: as §3

COc1ccc2c(c1)c(CC(=O)O)c(C)n2C(=O)c1ccc(Cl)cc1 [INDOMETHACIN]
Activity [1]: 3.38 mm | Activity [2]: 3.29 mm | Activity [3]: 3.14 mm | Activity [4]: 3.37 mm | Activity [5]: Active | UI [6]: 304.16 | Activity [7]: 3.74 mm | Activity [8]: 16.5 | Activity [9]: Active | Activity [10]: Toxic | Activity [11]: 3.17 mm | Activity [12]: 3.041 | Activity [13]: Toxic | Activity [14]: Active | Activity [15]: 3.73 mm | Activity [16]: Toxic | Activity [17]: Active | Activity [18]: Toxic | Activity [19]: Active | Activity [20]: 100% | Activity [21]: Active
